# Measured values taken from ChEMBL document CHEMBL5705905, “Pharmacological targeting of kinases MST1 and MST2 augments tissue repair and regeneration” (Sci Transl Med, 2016).
# Calls of active or inactive are those of the source. The rule behind the calls is not given here.
# Columns and labels:
# [1] = target: Serine/threonine-protein kinase D3 (Homo sapiens) (UniProt O94806); assay: Inhibition of PRKD3 (unknown origin) assessed as remaining activity at 1 uM by Kinome scan method relative to control
# [2] = target: Discoidin domain-containing receptor 2 (Homo sapiens) (UniProt Q16832); assay: Inhibition of DDR2 (unknown origin) assessed as remaining activity at 1 uM by Kinome scan method relative to control
# [3] = target: Vascular endothelial growth factor receptor 3 (Homo sapiens) (UniProt P35916); assay: Inhibition of FLT4 (unknown origin) assessed as remaining activity at 1 uM by Kinome scan method relative to control
# [4] = target: cAMP-dependent protein kinase catalytic subunit alpha (Homo sapiens) (UniProt P17612); assay: Inhibition of PKAC-alpha (unknown origin) assessed as remaining activity at 1 uM by Kinome scan method relative to control
# [5] = target: Atypical kinase COQ8A, mitochondrial (Homo sapiens) (UniProt Q8NI60); assay: Inhibition of ADCK3 (unknown origin) assessed as remaining activity at 1 uM by Kinome scan method relative to control
# Procedure, shortened: (§1)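 Active-site-dependent competition-binding (KINOMEscan) panel of 468 kinases, test compound at 1 μM (from a 10 mM DMSO stock). Read-out is ctrl% = (test signal − positive control signal)/(negative control signal − positive control signal) × 100. DMSO is the negative control (100%) and a control compound is the positive control (0%). Lower ctrl% means tighter binding.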
# [6] = target: Tyrosine-protein kinase Tec (Homo sapiens) (UniProt P42680); assay: Inhibition of TEC (unknown origin) assessed as remaining activity at 1 uM by Kinome scan method relative to control
# [7] = target: Phosphatidylinositol 4,5-bisphosphate 3-kinase catalytic subunit gamma isoform (Homo sapiens, UniProt P48736); assay: Inhibition of PIK3CG (unknown origin) in presence of ATP by enzymatic assay
# [8] = target: Serine/threonine-protein kinase 24 (Homo sapiens, UniProt Q9Y6E0); assay: Inhibition of MST3 (unknown origin) in presence of ATP by enzymatic assay
# [9] = target: High affinity nerve growth factor receptor (Homo sapiens) (UniProt P04629); assay: Inhibition of TRKA (unknown origin) assessed as remaining activity at 1 uM by Kinome scan method relative to control
# [10] = target: Cyclin-dependent kinase 2 (Homo sapiens) (UniProt P24941); assay: Inhibition of CDK2 (unknown origin) assessed as remaining activity at 1 uM by Kinome scan method relative to control
# Procedure, shortened: (§2)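 Active-site-dependent competition-binding profiling (KINOMEscan) at 1 μM against a 468-kinase panel; compound supplied from a 10 mM DMSO stock. Read-out is ctrl% = (test signal − positive control signal)/(negative control signal − positive control signal) × 100. DMSO is the negative control (100%) and a control compound the positive control (0%). Lower ctrl% means tighter binding.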
# [11] = target: Citron Rho-interacting kinase (Homo sapiens) (UniProt O14578); assay: Inhibition of CIT (unknown origin) assessed as remaining activity at 1 uM by Kinome scan method relative to control; procedure, shortened: as §2
# [12] = target: Serine/threonine-protein kinase MARK1 (Homo sapiens) (UniProt Q9P0L2); assay: Inhibition of MARK1 (unknown origin) assessed as remaining activity at 1 uM by Kinome scan method relative to control
# [13] = target: T1, Serine/threonine-protein kinase 3 (Homo sapiens, UniProt Q13188); assay: Inhibition of recombinant His-tagged full-length MST2 (unknown origin) expressing in Escherichia coli assessed as MOB1a phosphorylation level incubated for 30 min in the presence of 30 uM ATP by immunoblot analysis
# T1 sequence (Q13188 whole entry): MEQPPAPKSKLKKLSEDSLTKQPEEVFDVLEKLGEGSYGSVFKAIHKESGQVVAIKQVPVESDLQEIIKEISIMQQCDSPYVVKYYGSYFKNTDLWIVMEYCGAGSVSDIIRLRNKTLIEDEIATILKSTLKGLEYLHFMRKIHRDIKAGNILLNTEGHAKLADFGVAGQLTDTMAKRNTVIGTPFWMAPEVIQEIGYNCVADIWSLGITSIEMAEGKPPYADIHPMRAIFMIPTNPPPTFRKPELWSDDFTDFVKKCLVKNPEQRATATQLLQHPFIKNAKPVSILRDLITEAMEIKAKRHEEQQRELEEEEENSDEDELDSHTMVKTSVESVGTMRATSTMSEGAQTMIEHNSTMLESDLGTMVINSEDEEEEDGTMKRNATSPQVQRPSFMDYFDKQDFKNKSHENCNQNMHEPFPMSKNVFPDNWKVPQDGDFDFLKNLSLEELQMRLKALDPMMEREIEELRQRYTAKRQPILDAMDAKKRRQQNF
# Mus musculus = assay: Protection against APAP induced liver injury in mouse assessed as decrease in mortality rate at 1 mg/kg, ip administered at 2.5 hrs; assay type: functional, organism-based
# [14] = target: Serine/threonine-protein kinase NLK (Homo sapiens) (UniProt Q9UBE8); assay: Inhibition of NLK (unknown origin) assessed as remaining activity at 1 uM by Kinome scan method relative to control
# [15] = target: Serine/threonine-protein kinase 35 (Homo sapiens) (UniProt Q8TDR2); assay: Inhibition of STK35 (unknown origin) assessed as remaining activity at 1 uM by Kinome scan method relative to control
# [16] = target: Cyclin-dependent kinase 14 (Homo sapiens) (UniProt O94921); assay: Inhibition of PFTK1 (unknown origin) assessed as remaining activity at 1 uM by Kinome scan method relative to control
# [17] = target: Casein kinase I isoform delta (Homo sapiens) (UniProt P48730); assay: Inhibition of CSNK1D (unknown origin) assessed as remaining activity at 1 uM by Kinome scan method relative to control; procedure, shortened: as §2
# [18] = target: Homeodomain-interacting protein kinase 3 (Homo sapiens) (UniProt Q9H422); assay: Inhibition of HIPK3 (unknown origin) assessed as remaining activity at 1 uM by Kinome scan method relative to control
# [19] = system: Tyrosine-protein kinase ABL1 (Homo sapiens), P00519 [H396P]; assay: Inhibition of ABL1 H396P mutant (unknown origin) assessed as remaining activity at 1 uM by Kinome scan method relative to control; procedure, shortened: as §1
# [20] = target: Serine/threonine-protein kinase PAK 4 (Homo sapiens) (UniProt O96013); assay: Inhibition of PAK4 (unknown origin) assessed as remaining activity at 1 uM by Kinome scan method relative to control
# [21] = system: Epidermal growth factor receptor (Homo sapiens), P00533 [UNDEFINED MUTATION]; assay: Inhibition of EGFR S752-I759del mutant (unknown origin) assessed as remaining activity at 1 uM by Kinome scan method relative to control
# [22] = target: Mitogen-activated protein kinase 10 (Homo sapiens) (UniProt P53779); assay: Inhibition of JNK3 (unknown origin) assessed as remaining activity at 1 uM by Kinome scan method relative to control
# [23] = system: Tyrosine-protein kinase ABL1 (Homo sapiens), P00519 [H396P]; assay: Inhibition of phosphorylated ABL1 H396P mutant (unknown origin) assessed as remaining activity at 1 uM by Kinome scan method relative to control
# Mitogen-activated protein kinase 10 (Homo sapiens), sequence (P53779 whole entry): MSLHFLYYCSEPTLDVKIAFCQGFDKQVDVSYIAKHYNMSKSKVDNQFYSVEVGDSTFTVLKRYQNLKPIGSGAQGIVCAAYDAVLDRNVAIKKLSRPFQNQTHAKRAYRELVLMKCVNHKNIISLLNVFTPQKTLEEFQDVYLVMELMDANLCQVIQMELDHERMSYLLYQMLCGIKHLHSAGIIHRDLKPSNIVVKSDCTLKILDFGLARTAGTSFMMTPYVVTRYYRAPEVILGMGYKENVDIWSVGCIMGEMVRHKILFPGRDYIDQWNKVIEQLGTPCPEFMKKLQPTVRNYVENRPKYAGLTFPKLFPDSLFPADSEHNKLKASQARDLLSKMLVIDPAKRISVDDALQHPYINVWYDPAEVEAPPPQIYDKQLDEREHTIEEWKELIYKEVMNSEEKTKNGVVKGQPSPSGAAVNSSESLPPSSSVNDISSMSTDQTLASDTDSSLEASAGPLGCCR
# High affinity nerve growth factor receptor (Homo sapiens), sequence (P04629 33-796 limits assumed): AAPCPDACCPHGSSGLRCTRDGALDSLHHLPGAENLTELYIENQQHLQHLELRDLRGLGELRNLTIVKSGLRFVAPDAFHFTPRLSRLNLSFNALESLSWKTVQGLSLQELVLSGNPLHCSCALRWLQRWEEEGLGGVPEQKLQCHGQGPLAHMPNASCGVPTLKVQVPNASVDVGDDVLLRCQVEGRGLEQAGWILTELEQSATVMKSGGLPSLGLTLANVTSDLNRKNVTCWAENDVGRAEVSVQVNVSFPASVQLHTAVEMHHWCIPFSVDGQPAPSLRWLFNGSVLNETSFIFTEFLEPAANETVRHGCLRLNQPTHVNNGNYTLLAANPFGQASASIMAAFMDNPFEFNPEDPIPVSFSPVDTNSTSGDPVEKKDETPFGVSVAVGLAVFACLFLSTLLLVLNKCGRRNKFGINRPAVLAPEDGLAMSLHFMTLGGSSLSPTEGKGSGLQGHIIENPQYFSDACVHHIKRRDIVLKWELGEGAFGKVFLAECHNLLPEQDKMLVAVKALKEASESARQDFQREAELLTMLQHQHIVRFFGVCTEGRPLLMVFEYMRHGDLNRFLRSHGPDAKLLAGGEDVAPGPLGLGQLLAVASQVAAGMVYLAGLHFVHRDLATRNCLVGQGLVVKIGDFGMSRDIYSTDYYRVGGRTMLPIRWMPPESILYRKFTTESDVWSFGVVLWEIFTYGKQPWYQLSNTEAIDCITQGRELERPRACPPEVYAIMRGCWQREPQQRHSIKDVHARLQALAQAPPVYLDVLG
# Vascular endothelial growth factor receptor 3 (Homo sapiens), sequence (P35916 whole entry): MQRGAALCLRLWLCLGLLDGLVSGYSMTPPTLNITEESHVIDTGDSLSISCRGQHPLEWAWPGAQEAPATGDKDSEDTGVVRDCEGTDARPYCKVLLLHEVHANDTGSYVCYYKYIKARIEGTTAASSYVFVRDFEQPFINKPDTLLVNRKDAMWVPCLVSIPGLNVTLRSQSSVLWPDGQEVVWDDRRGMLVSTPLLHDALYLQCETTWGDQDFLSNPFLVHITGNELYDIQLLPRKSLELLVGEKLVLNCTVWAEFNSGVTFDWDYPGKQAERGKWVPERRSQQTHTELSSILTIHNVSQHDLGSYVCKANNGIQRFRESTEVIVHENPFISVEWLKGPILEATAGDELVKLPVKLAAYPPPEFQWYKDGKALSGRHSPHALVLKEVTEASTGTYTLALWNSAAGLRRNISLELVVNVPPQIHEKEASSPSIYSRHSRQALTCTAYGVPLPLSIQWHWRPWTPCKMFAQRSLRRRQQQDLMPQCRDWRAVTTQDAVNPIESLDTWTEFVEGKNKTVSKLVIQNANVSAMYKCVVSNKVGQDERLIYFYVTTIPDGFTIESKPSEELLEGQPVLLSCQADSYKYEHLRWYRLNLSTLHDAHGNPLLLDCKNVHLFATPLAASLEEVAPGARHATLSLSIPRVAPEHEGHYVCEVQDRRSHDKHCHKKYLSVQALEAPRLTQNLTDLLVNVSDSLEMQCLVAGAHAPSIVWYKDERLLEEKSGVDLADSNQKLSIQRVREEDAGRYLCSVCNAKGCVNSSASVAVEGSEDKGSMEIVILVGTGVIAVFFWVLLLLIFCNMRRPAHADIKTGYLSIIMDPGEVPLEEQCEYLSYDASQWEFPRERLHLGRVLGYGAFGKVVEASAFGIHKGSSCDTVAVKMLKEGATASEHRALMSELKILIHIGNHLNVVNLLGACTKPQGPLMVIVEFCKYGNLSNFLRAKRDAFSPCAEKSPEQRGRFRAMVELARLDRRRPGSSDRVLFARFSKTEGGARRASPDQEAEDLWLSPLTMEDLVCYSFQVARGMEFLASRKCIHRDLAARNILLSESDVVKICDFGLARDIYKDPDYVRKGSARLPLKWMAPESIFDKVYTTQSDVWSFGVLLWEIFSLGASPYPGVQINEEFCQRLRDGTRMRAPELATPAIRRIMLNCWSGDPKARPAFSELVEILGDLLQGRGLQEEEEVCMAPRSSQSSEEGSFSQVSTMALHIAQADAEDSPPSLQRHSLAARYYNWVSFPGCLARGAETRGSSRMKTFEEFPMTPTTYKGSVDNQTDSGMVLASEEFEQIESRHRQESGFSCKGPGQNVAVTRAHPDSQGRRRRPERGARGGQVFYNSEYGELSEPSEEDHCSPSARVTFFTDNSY
# Serine/threonine-protein kinase NLK (Homo sapiens), sequence (Q9UBE8 whole entry): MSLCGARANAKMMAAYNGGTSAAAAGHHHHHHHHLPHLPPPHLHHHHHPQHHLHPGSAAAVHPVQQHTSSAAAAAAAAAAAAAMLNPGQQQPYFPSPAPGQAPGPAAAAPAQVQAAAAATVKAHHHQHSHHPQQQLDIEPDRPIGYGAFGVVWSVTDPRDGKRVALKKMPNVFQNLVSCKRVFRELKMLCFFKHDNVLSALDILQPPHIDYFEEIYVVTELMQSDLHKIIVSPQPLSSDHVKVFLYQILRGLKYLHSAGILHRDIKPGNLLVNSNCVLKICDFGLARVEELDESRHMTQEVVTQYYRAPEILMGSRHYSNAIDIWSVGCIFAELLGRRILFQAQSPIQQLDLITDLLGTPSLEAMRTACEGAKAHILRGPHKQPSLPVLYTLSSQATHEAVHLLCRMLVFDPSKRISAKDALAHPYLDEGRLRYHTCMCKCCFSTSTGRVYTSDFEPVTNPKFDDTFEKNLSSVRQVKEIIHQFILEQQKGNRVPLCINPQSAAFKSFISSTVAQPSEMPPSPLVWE
# Serine/threonine-protein kinase MARK1 (Homo sapiens), sequence (Q9P0L2 whole entry, looked up): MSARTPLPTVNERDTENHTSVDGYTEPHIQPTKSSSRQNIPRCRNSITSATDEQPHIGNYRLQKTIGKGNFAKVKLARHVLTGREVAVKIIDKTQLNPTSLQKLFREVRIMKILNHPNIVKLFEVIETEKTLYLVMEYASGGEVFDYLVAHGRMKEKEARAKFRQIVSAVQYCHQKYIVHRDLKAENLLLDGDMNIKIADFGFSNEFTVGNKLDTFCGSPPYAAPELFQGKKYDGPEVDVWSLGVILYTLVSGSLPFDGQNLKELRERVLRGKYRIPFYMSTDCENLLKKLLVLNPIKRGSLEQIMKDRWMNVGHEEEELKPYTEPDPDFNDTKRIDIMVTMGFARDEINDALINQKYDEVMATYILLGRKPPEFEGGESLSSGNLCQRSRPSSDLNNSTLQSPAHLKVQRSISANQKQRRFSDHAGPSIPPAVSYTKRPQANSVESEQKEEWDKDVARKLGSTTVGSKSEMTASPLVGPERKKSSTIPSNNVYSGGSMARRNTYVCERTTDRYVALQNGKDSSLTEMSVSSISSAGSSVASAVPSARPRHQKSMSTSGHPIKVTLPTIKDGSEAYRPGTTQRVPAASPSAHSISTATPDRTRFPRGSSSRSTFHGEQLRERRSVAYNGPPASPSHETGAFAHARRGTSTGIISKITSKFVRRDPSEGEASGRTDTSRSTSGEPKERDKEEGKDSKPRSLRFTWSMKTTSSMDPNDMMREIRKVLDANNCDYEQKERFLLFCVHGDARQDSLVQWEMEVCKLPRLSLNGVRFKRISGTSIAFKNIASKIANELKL
# Discoidin domain-containing receptor 2 (Homo sapiens), sequence (Q16832 whole entry, the tested form may be a part): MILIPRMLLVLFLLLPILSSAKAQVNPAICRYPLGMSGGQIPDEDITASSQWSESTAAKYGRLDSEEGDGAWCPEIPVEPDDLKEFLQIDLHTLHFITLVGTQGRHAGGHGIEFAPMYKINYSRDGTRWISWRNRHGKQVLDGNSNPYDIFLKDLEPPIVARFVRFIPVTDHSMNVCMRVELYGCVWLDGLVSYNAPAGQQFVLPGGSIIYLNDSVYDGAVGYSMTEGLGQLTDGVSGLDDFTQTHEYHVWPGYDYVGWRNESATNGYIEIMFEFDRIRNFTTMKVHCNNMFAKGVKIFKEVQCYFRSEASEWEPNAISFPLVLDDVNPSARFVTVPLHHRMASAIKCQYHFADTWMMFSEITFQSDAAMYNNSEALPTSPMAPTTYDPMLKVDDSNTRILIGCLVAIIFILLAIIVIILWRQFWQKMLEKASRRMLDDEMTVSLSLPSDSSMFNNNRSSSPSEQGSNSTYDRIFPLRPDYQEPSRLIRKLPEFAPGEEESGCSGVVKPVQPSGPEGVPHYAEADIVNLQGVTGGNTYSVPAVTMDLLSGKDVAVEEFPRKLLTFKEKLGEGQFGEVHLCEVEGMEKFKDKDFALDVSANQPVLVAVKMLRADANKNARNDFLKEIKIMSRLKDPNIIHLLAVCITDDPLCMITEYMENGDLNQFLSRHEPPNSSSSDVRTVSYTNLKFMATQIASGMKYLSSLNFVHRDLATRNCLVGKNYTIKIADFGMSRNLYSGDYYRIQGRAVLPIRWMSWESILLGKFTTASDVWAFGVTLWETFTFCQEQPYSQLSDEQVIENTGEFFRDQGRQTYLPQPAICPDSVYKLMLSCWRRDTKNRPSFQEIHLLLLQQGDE
smiles,measurement,setting,value
CN1C(=O)c2sccc2N(C)c2nc(Nc3ccc(S(N)(=O)=O)cc3)ncc21,Activity,[1],65%
same,Activity,[2],100%
same,Activity,[3],67%
same,Activity,[4],97%
same,Activity,[5],92%
same,Activity,[6],100%
same,IC50,[7],0.0384 µM
same,IC50,[8],0.0448 µM
same,Activity,[9],56%
same,Activity,[10],90%
same,Activity,[11],96%
same,Activity,[12],92%
same,IC50,[13],0.177 µM
same,Activity,Mus musculus,Active
same,Activity,[14],85%
same,Activity,[15],100%
same,Activity,[16],100%
same,Activity,[17],90%
same,Activity,[18],100%
same,Activity,[19],11%
same,Activity,[20],86%
same,Activity,[21],100%
same,Activity,[22],82%
same,Activity,[23],14%
